Laboratory results published in ChEMBL document CHEMBL1146466, “Immunomodulatory constituents from an Ascomycete, Chaetomium seminudum” (J Nat Prod, 2004).
Values after ≈ are worked out from the molar mass of the structure shown.

How the values were obtained:
[1] = Immunosuppressive activity in BALB/c mouse splenic T lymphocytes assessed as inhibition of Con A-induced cell proliferation after 72 hrs by MTT assay; assay type: functional, cell-based
Procedure, shortened: (§1)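 Splenocytes from three male BALB/c mice (7-11 weeks) at 8.0 × 10^6 cells/mL in FBS/RPMI, stimulated with LPS (B cells) or Con A (T cells) at 70% of the optimum dose from a dose-response curve. Samples were dissolved in 1.0% EtOH/medium and incubated 72 h at 37 °C in 5% CO2. MTT (5.0 mg/mL stock) was added for 4 h, formazan extracted into DMSO, and A570/630 read. Proliferation was expressed as % of no-sample control, in triplicate. IC50 came from a 7-concentration curve.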

[2] = Immunosuppressive activity in BALB/c mouse splenic B lymphocytes assessed as inhibition of LPS-induced cell proliferation after 72 hrs by MTT assay; assay type: functional, cell-based; procedure, shortened: as §1

Row | SMILES | IC50 [1] | IC50 [2]
1 | CS[C@]1(Cc2c[nH]c3ccccc23)NC(=O)[C@](CO)(SC)N(C)C1=O [CHETOSEMINUDIN B] | 24000 ng/mL (≈ 63200 nM) | –
2 | CN1C(=O)[C@]2(Cc3cn([C@]45C[C@@]67SS[C@@](CO)(C(=O)N6[C@H]4Nc4ccccc45)N(C)C7=O)c4ccccc34)SS[C@@]1(CO)C(=O)N2C [CHETOMIN] | 170 ng/mL (≈ 239 nM) | 90 ng/mL (≈ 127 nM)
3 | Cn1cnc([N+](=O)[O-])c1Sc1ncnc2[nH]cnc12 [AZATHIOPRINE] | 2700 ng/mL (≈ 9740 nM) | 2700 ng/mL (≈ 9740 nM)
4 | C=CC[C@@H]1/C=C(\C)C[C@H](C)C[C@H](OC)[C@H]2O[C@@](O)(C(=O)C(=O)N3CCCC[C@H]3C(=O)O[C@H](/C(C)=C/[C@@H]3CC[C@@H](O)[C@H](OC)C3)[C@H](C)[C@@H](O)CC1=O)[C@H](C)C[C@@H]2OC [TACROLIMUS ANHYDROUS] | 0.015 ng/mL (≈ 0.0187 nM) | 1.6 ng/mL (≈ 1.99 nM)
5 | CS[C@]1(CO)NC(=O)[C@](Cc2c[nH]c3ccccc23)(SC)NC1=O [CHETOSEMINUDIN C] | > 50000 ng/mL | –
6 | CN1C(=O)[C@]2(Cc3cn([C@]45C[C@@]67SSS[C@@](CO)(C(=O)N6[C@H]4Nc4ccccc45)N(C)C7=O)c4ccccc34)SS[C@@]1(CO)C(=O)N2C [CHETOSEMINUDIN A] | 180 ng/mL (≈ 242 nM) | 130 ng/mL (≈ 175 nM)
